C-LANA FP – KSHV C-LANA DNA binding inhibition | MBP-C-LANA/FAM-LBS DNA binding, fluorescence polarization | inhibition, % at 9 µM | 0.078% of 340,000 active | AID 504423;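 active means highest replicate inhibition at or above 60% at 9 µM, even if other replicates fall short; inactive means all replicates below 60% inhibition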;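 further: 0% = neutral control wells and 100% = 4 µM acridine orange control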
CAL PDZ FP-1 – inhibitors of human CAL PDZ peptide binding; Q9HD26; purified CAL PDZ, TMR-peptide fluorescence polarization, 1 h; inhibition, % at 24.9 µM; 0.92% of 300,000 active;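 active means mean inhibition of at least 30% with at least half of replicates also reaching 30%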;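 further: 0% = DMSO neutral control and 100% = excess unlabeled competitor peptide PRC23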
CAL PDZ FP-2 – inhibitors of human CAL PDZ peptide binding. purified CAL PDZ, TMR-peptide fluorescence polarization, 1 h. inhibition, % at 20 µM. Q9HD26. AID 504414. 0.02% of 330,000 active;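 active means highest replicate inhibition of at least 40%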;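 further: plate controls were DMSO neutral control wells for no effect and unlabeled competitor peptide control wells for full effect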
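Material: tagged CAL PDZ protein CerCALP, purified; buffer or medium: sodium phosphate/NaCl buffer pH 7.4 with TCEP, IgG, Thesit; also added: fluorescent TMR peptide probe; schedule: 1 h incubation at room temperature before polarization reading; technique: fluorescence polarization from S- and P-plane intensities, G-factor corrected; control set: unlabelled peptide and DMSO controls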
miR122 inh – miR-122 inhibition in Huh7 cells. Huh7 miR-122 Renilla luciferase sensor, 48 h; neutral wells = 0, positive control = 100. activation (reporter increase), % at 12.5 µM. 0.3% of 340,000 active. AID 602342;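 active means mean replicate activation score at least 90 and every replicate individually at or above 90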;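 further: higher luciferase means less miR-122 activity so hits act as miR-122 inhibitors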
Keap1-Nrf2 PPI – inhibitors of human Keap1-Nrf2 protein-protein interaction | Q14145 | inhibition, % at 9.4 µM | Keap1 Kelch-Nrf2 peptide fluorescence polarization, 1536-well | AID 504523 | 0.15% of 340,000 active; in the data active means inhibition above about 12%;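 further: human Keap1 Kelch domain with fluorescein labeled Nrf2 9mer peptide probe; 0% = neutral control wells and 100% = peptide positive control; higher means more block of Keap1 binding to Nrf2 peptide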
Target sequence (Q14145 whole entry, looked up, the tested form may be a part): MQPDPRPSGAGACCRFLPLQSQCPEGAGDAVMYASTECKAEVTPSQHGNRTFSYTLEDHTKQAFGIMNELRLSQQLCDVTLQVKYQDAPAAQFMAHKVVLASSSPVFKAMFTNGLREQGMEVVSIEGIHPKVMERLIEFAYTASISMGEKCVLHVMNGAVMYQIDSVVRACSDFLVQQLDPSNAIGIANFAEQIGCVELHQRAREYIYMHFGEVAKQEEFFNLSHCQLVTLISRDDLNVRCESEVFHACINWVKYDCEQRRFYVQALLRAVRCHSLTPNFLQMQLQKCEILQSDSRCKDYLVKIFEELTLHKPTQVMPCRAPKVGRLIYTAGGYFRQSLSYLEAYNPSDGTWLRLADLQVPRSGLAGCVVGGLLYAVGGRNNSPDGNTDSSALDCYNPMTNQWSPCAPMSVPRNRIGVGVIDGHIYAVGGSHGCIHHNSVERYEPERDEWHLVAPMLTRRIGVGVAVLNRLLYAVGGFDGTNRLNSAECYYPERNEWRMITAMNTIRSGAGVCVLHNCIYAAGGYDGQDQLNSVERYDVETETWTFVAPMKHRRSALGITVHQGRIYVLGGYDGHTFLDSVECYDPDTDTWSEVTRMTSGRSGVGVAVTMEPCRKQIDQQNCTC
Keap1 Kelch bind – Keap1 (human) Kelch domain binding; shares compounds with Keap1-Nrf2 PPI; Keap1 Kelch thermal shift, delta Tm; stronger effect = higher value; max delta Tm, degrees C; 8% of 400 active; in the data active means max delta Tm above about 0.48 degrees C
Sypro dye melt – shifts Sypro Orange melt without protein, a false positive | delta Tm, degrees C (no concentration beside the values) | shares compounds with Keap1-Nrf2 PPI | AID 651858 | 140 tested, under 10 active | Sypro Orange dye-only thermal melt, no protein, delta Tm; top dose 26 µM;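 active means at highest dose tested, delta Tm positive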
miR-27b qPCR – alters miR-27b levels in Huh7 cells, selectivity for miR-122 inhibitors; shares compounds with miR122 inh; 35 tested, under 10 active; Huh7 miR-27b levels, qRT-PCR, 48 h; AID 687039; relative miR-27b level (unnormalised ratio), ratio at 35 µM;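 active means compounds lowering miR-27b whose fitted half-maximal dose is at most twice their top tested dose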
* = called active by the depositor; . = no result given; [ ] = dose if it differs, or a comment. A selection: hits, their analogues and other compounds. The true share with any hit is near 1.1%.

SMILES | C-LANA FP | CAL PDZ FP-1 | CAL PDZ FP-2 | miR122 inh | Keap1-Nrf2 PPI | Keap1 Kelch bind | others
CN1/C(=C\C=C2C(=O)NC(=O)NC2=O)C(C)(C)c2ccccc21 | 28 | . | -1 | . | 32* | -0.19 | Sypro dye melt=-21
O=C(Cc1ccccn1)N1CCCCN2[C@H](C1)[C@@H](c1ccc(-c3ccccc3F)cc1)[C@@H]2CO | . | . | . | -3[16.7 µM] | . | .
O=C(O)[C@H]1[C@H](CO)[C@H]2Cn3c(ccc(-c4ccncc4)c3=O)[C@@H]1N2C(=O)C1CCCCC1 | . | . | . | -2[16.7 µM] | . | .
Cc1ccc(OP(=O)(Nc2cccc(C)c2)Oc2ccc(C)cc2)cc1 | 0 | -4 | 0 | 187* | -1 | .
Cc1cc(C=C2C(=O)NC(=O)NC2=O)c(C)n1-c1cccnc1 | 13 | -3 | -1 | -10 | 12* | -0.1
Cn1cc(/C=C2\C(=O)NC(=O)N(c3ccccc3)C2=O)c2ccccc21 | 88* | -2 | 2 | . | 49* | -0.13
O=C(CN1CCOCC1)Nc1ccc(Br)cc1C(=O)c1ccccc1 | 0 | -5 | 0 | 100* | 0 | . | miR-27b qPCR=0.94
Cc1cccc(OP(=O)(Nc2cccnc2)Oc2cccc(C)c2)c1 | 0 | -3 | -1 | . | 0 | .
O=C(Cc1ccncc1)N1CCCCN2[C@H](CO)[C@@H](c3ccc(C#Cc4ccccc4F)cc3)[C@H]2C1 | . | . | . | 33[16.7 µM] | . | .
CN1CCN(c2ccc([N+](=O)[O-])c3no[n+]([O-])c23)CC1 | 82* | -8 | 0 | -35 | 55* | -0.12 | Sypro dye melt=-27
CCCCc1ccc(C(=O)O)nc1 | 67* | 4 | 0 | -1 | 66* | -0.03
CN1/C(=C\C=Nc2ccccc2)C(C)(C)c2ccccc21 | 2 | 1 | -1 | -2 | 2 | .
Cc1cccc(S(=O)(=O)N2[C@@H]3Cn4c(ccc(-c5ccncc5)c4=O)[C@H]2[C@@H](C(=O)O)[C@@H]3CO)c1 | . | . | . | -6[16.7 µM] | . | .
CC1(O)CCN2C(=O)CCc3cccc1c32 (stereo not given) | 26 | . | 1 | 2 | 44* | -0.09
COc1cccc(-c2ccc([C@H]3[C@H](CO)N4CCCCN(C(=O)Cc5ccncc5)C[C@@H]34)cc2)c1 | . | . | . | 1[16.7 µM] | . | .
O=C(Cc1ccccn1)N1CCCCN2[C@H](CO)[C@H](c3ccc(-c4ccccc4)cc3)[C@@H]2C1 | . | . | . | 1[16.7 µM] | . | .
COc1ccc(NP(=O)(Oc2ccc(Cl)cc2)Oc2ccc(Cl)cc2)cc1OC | -2 | -3 | 1 | 136* | -1 | .
Nc1ccc2c3c(cccc13)-c1ccccc1-2 | 27 | 0 | 1 | -5 | 22* | 0.37 | Sypro dye melt=-23
Cc1oc2ccc(OC(=O)N(C)C)cc2c1C(=O)OC(C)C | 1 | -1 | 0 | 143* | -3 | .
O=C(Cc1cccnc1)N1CCCCN2[C@H](CO)[C@@H](c3ccc(/C=C/c4ccccc4)cc3)[C@H]2C1 | . | . | . | -4[16.7 µM] | . | .
COC(=O)[C@H]1[C@H](CO)[C@H]2Cn3c(ccc(-c4ccccc4)c3=O)[C@@H]1N2CC1CCCCC1 | . | . | . | 3[16.7 µM] | . | .
O=C1C(=O)c2ccccc2-c2ccccc21 | 4 | -3 | 1 | 5 | -9 | .
C=CC1CN2CCC1CC2C(OC(C)=O)c1ccnc2ccc(OC)cc12 (stereo not given) | 1 | 58* | -1 | . | -1 | .
O=C(Cc1ccccc1)N1CCCCN2[C@@H](CO)[C@H](c3ccc(C#CC4(O)CCCC4)cc3)[C@@H]2C1 | . | . | . | 3[16.7 µM] | . | .
COC(=O)[C@@H]1[C@@H](CO)[C@@H]2Cn3c(ccc(-c4ccccc4F)c3=O)[C@H]1N2C(=O)C1CCC1 | . | . | . | 4[16.7 µM] | . | .
COc1ccc(OC)c(NP(=O)(Oc2ccc(Cl)cc2)Oc2ccc(Cl)cc2)c1 | -1 | 1 | 0 | 1 | 0 | .
CN1CC=C2C(C#N)=C(N)C(C#N)(C#N)C(c3ccncc3)C2C1 (stereo not given) | 43 | . | 1 | -7 | 15* | -0.15 | Sypro dye melt=-26
